The values below come from ChEMBL document CHEMBL2380254, “Optimization of tocotrienols as antiproliferative and antimigratory leads” (Eur J Med Chem, 2013).

Experiment [1] has as its system SK-MEL-5. Briefly: Growth inhibition of human SK-MEL-5 cells assessed as cell growth at 10 uM after 48 hrs by sulforhodamine B assay. The class given is functional. The settings on record: SK-MEL-5, 48 h, read-out: Activity. In outline: (§1)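 Single-dose NCI-60 screen: adherent cells in RPMI 1640 with 5% FBS were exposed to 10 µM for 48 h at 37 °C after a 24 h preincubation. They were fixed in situ with cold TCA (10% final), stained with 0.4% SRB in 1% acetic acid, solubilized in 10 mM Tris base, and read at 515 nm. Percent growth was taken relative to time-zero and control plates.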
In general terms: The SRB assay estimates cell density from bound dye.

The subject of experiment [2] is ACHN. Put plainly: Growth inhibition of human ACHN cells after 48 hrs by sulforhodamine B assay. It is filed as functional. In outline: (§2)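 NCI-60 screen: cells in RPMI 1640 with 5% FBS and 2 mM glutamine, 5000–40,000 cells/well, preincubated 24 h. Five concentrations (10-fold dilutions; 100 to 0.001 µM) applied for 48 h at 37 °C. TCA fixation, SRB stain, absorbance at 515 nm. Time-zero plates included; GI50 where 100×(T−T0)/(C−T0)=50.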

Experiment [3] concerns SNB-19. Briefly: Growth inhibition of human SNB19 cells after 48 hrs by sulforhodamine B assay. It is filed as functional. As to conditions: SNB-19, 48 h. Summed up: (§3)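 NCI-60 five-dose screen. Cells were grown in RPMI 1640 with 5% FBS and 2 mM L-glutamine, plated at 5000–40,000 cells/well and incubated 24 h before dosing, with T0 plates TCA-fixed. DMSO stocks were diluted to doses of […] and exposed 48 h at 37 °C, 5% CO2. Cells were fixed with cold TCA (final 10%, 60 min, 4 °C), stained with 0.4% SRB in 1% acetic acid for 10 min, solubilized in 10 mM trizma base and read at 515 nm. GI50 is where 100×(T−T0)/(C−T0)=50.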

Experiment [4] deals with OVCAR-4. Briefly: Growth inhibition of human OVCAR4 cells after 48 hrs by sulforhodamine B assay. The settings on record: OVCAR-4, 48 h. It is filed as functional. Summed up:
(§4)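 NCI-60 panel cells grown in RPMI 1640 with 5% FBS and 2 mM L-glutamine, seeded at 5000–40,000 cells/well and preincubated 24 h. Five 10-fold dilutions (0.001–100 µM) from DMSO stocks were added for 48 h at 37 °C. Adherent cells were fixed with cold TCA (10% final) for 60 min at 4 °C, stained with 0.4% SRB, and read at 515 nm. GI50 was set where 100×(T−T0)/(C−T0)=50.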

Experiment [5] concerns SF-268. Briefly: Growth inhibition of human SF268 cells after 48 hrs by sulforhodamine B assay. It is filed as functional. As to conditions: SF-268, 48 h. In outline: as §4
Experiment [6] relates to 786-0. Briefly: Growth inhibition of human 786-0 cells after 48 hrs by sulforhodamine B assay. The class given is functional. The settings on record: 786-0, 48 h. In outline:
as §2

Experiment [7] relates to NCI-H322M. Briefly: Growth inhibition of human NCI-H322M cells after 48 hrs by sulforhodamine B assay. The class given is functional. Summed up: as §4
Experiment [8] concerns LOX IMVI. Put plainly: Growth inhibition of human LOXIMVI cells assessed as cell growth at 10 uM after 48 hrs by sulforhodamine B assay. The class given is functional. The settings on record: read-out: Activity. In outline:
(§5)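 NCI-60 single-dose screen at 10 µM: cells in RPMI 1640 with 5% FBS, preincubated 24 h, then exposed 48 h at 37 °C. TCA fixation (16% final for suspension cells), SRB staining, absorbance 515 nm. Percent growth relative to time-zero and untreated control plates; negative values indicate cell kill.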

The test system of experiment [9] is OVCAR-4. Put plainly: Growth inhibition of human OVCAR4 cells assessed as cell growth at 10 uM after 48 hrs by sulforhodamine B assay. The settings on record: OVCAR-4, 48 h, read-out: Activity. The class given is functional. Summed up:
as §1

Experiment [10] relates to U-251. Put plainly: Growth inhibition of human U251 cells after 48 hrs by sulforhodamine B assay. The class given is functional. As to conditions: U-251, 48 h. Summed up: as §3
Experiment [11] concerns HL-60(TB). Briefly: Growth inhibition of human HL-60(TB) cells after 48 hrs by sulforhodamine B assay. The class given is functional. The settings on record: HL-60, 48 h. In outline: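 HL-60(TB) cells (suspension) grown in RPMI 1640 with 5% FBS and 2 mM L-glutamine. They were plated and preincubated for 24 h, with T0 plates fixed at that point. Drug was given at five 10-fold dilutions for 48 h at 37 °C. Settled cells were fixed with TCA (16% final), stained with 0.4% SRB in 1% acetic acid and read at 515 nm. GI50 was taken where 100×(T−T0)/(C−T0)=50.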

Experiment [12] deals with HOP-62. Briefly: Growth inhibition of human HOP62 cells assessed as cell growth at 10 uM after 48 hrs by sulforhodamine B assay. The class given is functional. As to conditions: HOP-62, 48 h, read-out: Activity. In outline: as §5
Experiment [13] concerns CAKI-1. Put plainly: Growth inhibition of human CAKI-1 cells assessed as cell growth at 10 uM after 48 hrs by sulforhodamine B assay. It is filed as functional. As to conditions: CAKI-1, 48 h, read-out: Activity. In outline: as §5
The nature of experiment [14]: Growth inhibition of human NCI-ADR-RES cells assessed as cell growth at 10 uM after 48 hrs by sulforhodamine B assay. The class given is functional. As to conditions: read-out: Activity. In outline: as §1
The nature of experiment [15]: Growth inhibition of human Hs 578T cells assessed as cell growth at 10 uM after 48 hrs by sulforhodamine B assay. As to conditions: read-out: Activity. The class given is functional. In outline:
as §5

Experiment [16] concerns MCF7. Briefly: Antiproliferative activity against human MCF7 cells by MTT assay. It is filed as functional, cell-based. In outline:
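Cells plated at 8 × 10^3/well (MDA-MB-231) or 10^4/well (MCF7) in 96-well plates. Compounds fed in media with 5% FBS (MDA-MB-231) or 1% FBS (MCF7). MTT read-out of viable cells.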

Experiment [17] deals with SNB-19. Briefly: Growth inhibition of human SNB19 cells assessed as cell growth at 10 uM after 48 hrs by sulforhodamine B assay. It is filed as functional. The settings on record: SNB-19, 48 h, read-out: Activity. Summed up: (§6)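 Single-dose NCI-60 test at 10 µM. Cells were grown in RPMI 1640 with 5% FBS and 2 mM L-glutamine, preincubated 24 h, with T0 plates TCA-fixed. Exposure was 48 h at 37 °C, 5% CO2. Cells were fixed with cold TCA (final 10%, 4 °C, 60 min), stained with SRB and read at 515 nm. Percent growth was taken relative to T0 and untreated control; negative values denote cell kill.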

For experiment [18], the system named is Malme-3M. Put plainly: Growth inhibition of human MALME-3M cells assessed as cell growth at 10 uM after 48 hrs by sulforhodamine B assay. The class given is functional. The settings on record: read-out: Activity. Summed up: as §1
Experiment [19] relates to RXF 393. Briefly: Growth inhibition of human RXF393 cells after 48 hrs by sulforhodamine B assay. It is filed as functional. The settings on record: RXF 393, 48 h. Summed up:
as §4

Experiment [20] concerns IGROV-1. Put plainly: Growth inhibition of human IGROV1 cells after 48 hrs by sulforhodamine B assay. It is filed as functional. As to conditions: IGROV-1, 48 h. In outline: as §2
The test system of experiment [21] is HCT-116. Put plainly: Growth inhibition of human HCT116 cells after 48 hrs by sulforhodamine B assay. The class given is functional. As to conditions: HCT-116, 48 h. Summed up: as §2
For experiment [22], the system named is UACC-257. Put plainly: Growth inhibition of human UACC257 cells assessed as cell growth at 10 uM after 48 hrs by sulforhodamine B assay. The class given is functional. The settings on record: UACC-257, 48 h, read-out: Activity. In outline: as §6
The subject of experiment [23] is DU-145. Briefly: Growth inhibition of human DU145 cells after 48 hrs by sulforhodamine B assay. The class given is functional. As to conditions: DU-145, 48 h. Summed up: as §2
Experiment [24] concerns SF-539. Briefly: Growth inhibition of human SF539 cells assessed as cell growth at 10 uM after 48 hrs by sulforhodamine B assay. As to conditions: SF-539, 48 h, read-out: Activity. It is filed as functional. In outline: as §1

SMILES strings stand for the structures.

What is called GI50 is the concentration that inhibits growth by half. The low end stands for greater sensitivity of the cells, the high end for lower sensitivity of the cells. One may read the IC50 as the concentration that inhibits the measured activity by half. As to `CC(C)=CCC/C(C)=C/CC/C(C)=C/CC[C@]1(C)CCc2c3c(c(C)c(C)c2O1)OCN(CCCCCCO)C3`, the growth at 10 µM in experiment [1] was 95.2%; in experiment [8], -88.4%; in experiment [9] it was 3.51%; in experiment [12], -23.3%; in [13], 47%; in [14], 30.1%. For the same molecule, the growth at 10 µM in experiment [15] is 90.4%; in [17], 18.1%; in experiment [18], 85.7%; in experiment [22], 104%; in experiment [24] it was 66.1%. The GI50 in experiment [2] worked out at 2750 nM; in experiment [3], 2480 nM; in experiment [4], 2490 nM; in experiment [5], 2810 nM; in experiment [6], 2790 nM; in experiment [7], 2710 nM. For the same molecule, the GI50 in [10] was found to be 2730 nM; in [11], 3580 nM; in [19], 2300 nM; in experiment [20], 2690 nM; in experiment [21] it was 2870 nM; in [23], 2960 nM. Further, the IC50 in experiment [16] is > 20000 nM.
Consider `CC(C)=CCC/C(C)=C/CC/C(C)=C/CC[C@]1(C)CCc2c3c(c(C)c(C)c2O1)OCN(CCCCO)C3`, for which the growth at 10 µM in [1] was 91%; in [8], -90.5%; in [9], 77.5%; in experiment [12], 75%; in experiment [13], 70.1%; in [14], 57.5%. Moreover, the growth at 10 µM worked out at 91.6% in experiment [15]; 71.3% in experiment [17]; 93.3% in experiment [18]; 112% in [22]; 69.6% in experiment [24]. Also, the concentration for 50% growth inhibition (GI50) in experiment [2] is > 10000 nM; in [3], 3030 nM; in [4] it was 3110 nM; in experiment [5], > 10000 nM; in experiment [6], > 10000 nM; in experiment [7] it was > 10000 nM. For the same molecule, the GI50 in experiment [10] is 1550 nM; in experiment [11], 3860 nM; in experiment [19], 5630 nM; in experiment [20], 6530 nM; in experiment [21], 2000 nM; in experiment [23], 6550 nM. The IC50 in experiment [16] is > 20000 nM.
